# Experimental data collected from several papers.
# Each line is one published result; the experiments were not run side by side.
# Matrix: plasma
Compound,species,route,dose,notes,quantity,value
CCOC(=O)[C@@]12C[C@@H]1[C@@H](n1ccc3c(NC)nc(C#Cc4ccc(Cl)s4)nc31)[C@H](O)[C@@H]2O,male Sprague-Dawley rat,intravenous,0.5 mg/kg,,MRT(0-t),1.29 h
O=C(Nc1cc(F)c(F)c(F)c1)c1ccc(F)c(S(=O)(=O)NCc2cccc(B(O)O)c2)c1,male Sprague-Dawley rat,oral,20 mg/kg,,MRT(0-inf),1.25 h
Oc1c(Br)cc(Cl)c2cccnc12,Sprague-Dawley rat,oral,20 mg/kg,,MRT,6.8 h
COc1nc(-c2cc(C)c(N[C@@H](C)c3cc(F)cc(F)c3)nn2)ccc1-n1cnc(C)c1,male Sprague-Dawley rat,oral,5 mg/kg,single dose,MRT(0-t),6.87 h
Cc1nc(Nc2ncc(C(=O)Nc3c(C)cccc3Cl)s2)cc(N2CCN(CCO)CC2)n1,female Sprague-Dawley rat,intravenous,5 mg/kg,,MRT,3.78 h
CCc1cc(C(=O)NC)c2nccc(N3CCc4c(cc(Cn5ccnc5)cc4-c4cn(C)nc4C(F)(F)F)C3=O)c2c1,male Sprague-Dawley rat,oral,100 mg/kg,single dose,MRT(0-inf),3.8 h
CNCc1cc(-c2ccccc2F)n(S(=O)(=O)c2cccnc2)c1,Sprague-Dawley rat,oral,10 mg/kg,,MRT(0-t),2.43 h
N#Cc1ccc(Nc2nc(N)cc(Oc3c(F)cc(-c4ccc(C#N)cc4)cc3F)n2)cc1,Sprague-Dawley rat,oral,5 mg/kg,,MRT(0-inf),6.48 h
C#Cc1cccc(Nc2ncnc3cc(OCCOC)c(OCCOC)cc23)c1,male Sprague-Dawley rat,oral,12 mg/kg,single dose,MRT(0-inf),5.1 h
CCc1cc(OC)c2nccc(N3CCc4c(cc(Cn5ccnc5)cc4-c4cn(C)nc4C(F)(F)F)C3=O)c2c1,male Sprague-Dawley rat,oral,50 mg/kg,,MRT(0-inf),2.7 h
CCc1nc(C(N)=O)c(Nc2ccc(N3CCC(N4CCN(C)CC4)CC3)c(OC)c2)nc1NC1CCOCC1,male Sprague-Dawley rat,oral,10 mg/kg,,MRT(0-inf),21.8 h
COc1ccc(C(C)=O)c(O)c1,male Sprague-Dawley rat,oral,100 mg/kg,,MRT(0-t),3.83 h
